From article PMC12848671 (Chemical & Biomedical Imaging, 2025)
Where two headings read alike, the source gives them in different places. Ends that are not written are not given here. * marks the point of attachment. 125I = [125I]*

What was measured:
[1] = Chemical stability by analytical HPLC; type: physicochemical; settings: 1 mg/mL, 37 °C, 24 h
Method in brief: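 For acid stability, test peptide at 1 mg/mL in diluted HCl (pH 2), held at 37 °C for up to 24 h. Purity by analytical HPLC on a C18 column: A = acetonitrile/0.1% TFA, B = water/0.1% TFA, 65-40-0% B over 0-20-20.1 min, 1 mL/min, room temperature.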

HEK293-hACE2 cells [2] = settings: 36 h
HEK293-hACE2 cells [3] = settings: even at a concentration of 36.27 μM; 36 h
[4] = Radiochemical stability in 0.01 M PBS; type: physicochemical; settings: radio-TLC, mean ± SD
[5] = Radiochemical stability in 10% FBS; type: in vitro ADME; settings: radio-TLC, mean ± SD
wild-type C57BL/6 mice = assay: 68Ga-DOTA-Omi-X PET/CT, wild-type mice; type: in vivo, mouse; settings: 3.7 MBq i.v., PET 2 h P.I.
HEK293-hACE2 cells [6] = type: cell-based, human; settings: 2 × 10^6 cells/mL, 0.5 mL, γ-counter, mean ± SD, three repetitions
K18-hACE2 mice = assay: 125I-based SPECT/CT in vivo distribution, K18-hACE2 mice; design: species or system mouse
Method in brief: (§1)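 Male mice, 4 months old, n = 5 per strain, anaesthetised with isoflurane (1.5%–2% induction, 1%–1.5% maintenance). Each got 3.28 ± 0.42 MBq of the 125I-labelled test peptide via the lateral tail vein. SPECT (35 keV, MLEM, 28 min) at 1 and 6 h post-injection, followed by CT. Manual 3D ROIs gave uptake (counts/mm3) in heart, lungs, liver and GI tract.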

C57BL/6 mice = assay: 125I-based SPECT/CT in vivo distribution, wild-type mice; design: species or system mouse; settings: WT C57BL/6 mice, i.v., by 6 h P.I.
Method in brief: as §1

## CC(C)C[C@H](NC(=O)[C@H](CC(C)C)NC(=O)[C@H](CCC(=O)O)NC(=O)[C@H](Cc1ccccc1)NC(=O)[C@H](CO)NC(=O)[C@H](CC(C)C)NC(=O)[C@@H](NC(=O)[C@@H](NC(=O)[C@@H](NC(=O)[C@H](CCCNC(=N)N)NC(=O)[C@H](Cc1ccc(O)cc1)NC(=O)[C@@H]1CCCN1C(=O)[C@H](CCC(N)=O)NC(=O)[C@@H](N)Cc1c[nH]cn1)C(C)C)C(C)C)C(C)C)C(=O)N[C@@H](Cc1c[nH]cn1)C(=O)O [Omi-X]
[1]; diluted HCl (pH = 2), analytical HPLC C18
  chemical stability of the peptide sequence: chemically stable
[1]; weakly acidic environment: diluted HCl (pH = 2), analytical HPLC
  chemical stability of the peptide sequence: > 95%
HEK293-hACE2 cells [2]; 54.410 μM (100 μg/mL)
  cell-division rate (CFDA SE): slightly inhibited
HEK293-hACE2 cells [2]; low-dose 0.544 μM (1 μg/mL)
  cell-division rate (CFDA SE): no significant difference
HEK293-hACE2 cells [2]; medium-dose 5.441 μM (10 μg/mL)
  cell-division rate (CFDA SE): no significant difference
HEK293-hACE2 cells [3]
  effect on cell cycle distribution: no significant effect

## CC(C)C[C@H](NC(=O)[C@H](CC(C)C)NC(=O)[C@H](CCC(=O)O)NC(=O)[C@H](Cc1ccccc1)NC(=O)[C@H](CO)NC(=O)[C@H](CC(C)C)NC(=O)[C@@H](NC(=O)[C@@H](NC(=O)[C@@H](NC(=O)[C@H](CCCNC(=N)N)NC(=O)[C@H](Cc1ccc(O)cc1)NC(=O)[C@@H]1CCCN1C(=O)[C@H](CCC(N)=O)NC(=O)[C@H](Cc1c[nH]cn1)NC(=O)CN1CCN(CC(=O)O)CCN(CC(=O)O)CCN(CC(=O)O)CC1)C(C)C)C(C)C)C(C)C)C(=O)N[C@@H](Cc1c[nH]cn1)C(=O)O [^68Ga-DOTA-Omi-X, metal not drawn]
[4]
  radiochemical stability (4 h) in 0.01 M PBS: 96.10 ± 0.75%
[5]
  radiochemical stability (4 h) in 10% FBS: 94.10 ± 1.55%
wild-type C57BL/6 mice
  ACE2-specific targeting: did not appear to show significant ACE2-specific targeting

## TVCGPKKSTNLVKNK [Omi-B]
HEK293-hACE2 cells [6]
  radioactive uptake rate in HEK293-hACE2 cells (ACE2-binding rate): 15.04% ± 2.98%

## ^125I-Omi-X: 125I-labeled Omi-X for SPECT imaging (HQPY(125I)RVVVLSFELLH)
K18-hACE2 mice; i.v. tail vein, SPECT/CT 1 h P.I.
  clearance from circulation: rapidly cleared from circulation
K18-hACE2 mice; i.v., SPECT/CT
  excretion of unbound tracer: primarily excreted through the urinary system
K18-hACE2 mice; i.v., SPECT/CT 1 h P.I.
  organ accumulation: notably accumulated in the organs highly expressing ACE2, including the lung, heart, liver, and spleen
C57BL/6 mice
  uptake in RAAS-related organs: greatly reduced
